≈ marks a conversion by molar mass, not a printed value. Calls of active or inactive are those of the source. The calls are words filed in the database; no cut-off is given here.
Experiments:
DCN1-like protein 1 [1] = target: T1, DCN1-like protein 1 (Homo sapiens, UniProt Q96GG9); assay: Inhibition of human DCN1-mediated cullin neddylation assessed as reduction in transfer of fluorescein-5-maleimide-tagged NEDD8 from N-terminally acetylated human UBE2M to CUL2-CTD measured for 10 sec by pulse-chase assay
T1 sequence (Q96GG9 whole entry): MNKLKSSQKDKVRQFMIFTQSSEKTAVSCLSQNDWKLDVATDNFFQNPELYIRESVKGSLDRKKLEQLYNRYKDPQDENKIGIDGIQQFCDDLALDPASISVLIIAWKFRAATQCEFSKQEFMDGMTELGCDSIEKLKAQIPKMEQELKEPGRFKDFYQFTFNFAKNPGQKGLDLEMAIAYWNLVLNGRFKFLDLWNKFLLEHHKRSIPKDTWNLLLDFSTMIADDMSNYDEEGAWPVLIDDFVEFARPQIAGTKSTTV

BJ = assay: Growth inhibition of human BJ cells; assay type: cell-based
Summary of the method: (§1)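 In vitro monolayer proliferation assay in BJ cells (normal fibroblasts lacking DCN1 amplification) and HCC95 cells (squamous cell carcinoma line carrying DCN1 amplification). EC50 is reported as mean ± standard deviation from at least one experiment run in triplicate. A ">" value means less than 50% growth inhibition at the highest concentration tested.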

[2] = Solubility of the compound at pH 7.4 after 18 hrs by UV-spectroscopy; assay type: physicochemical; details: buffer
Summary of the method: (§2)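 Measured in triplicate within at least one experiment; values reported as mean ± standard deviation.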

HCC95 = assay: Growth inhibition of human HCC95 cells; assay type: functional, cell-based; summary of the method: as §1
DCN1-like protein 1 [3] = target: T1, DCN1-like protein 1
DCN1-like protein 1 [4] = target: T1, DCN1-like protein 1; assay: Binding affinity biotinylated human GST-tagged DCN1 by ITC method
[5] = Permeability of the compound at 10 uM by PAMPA; assay type: ADME; details: for permeability: pampa, 10 µM; for Papp at 10 µM: PAMPA, read-out: permeability; summary of the method: as §2
Homo sapiens = organism: Homo sapiens; assay: Inhibition of human RBX1-catalyzed CUL2(CTD) neddylation assessed as reduction in transfer of N-terminal cys-tagged NEDD8 from UBE2M to CUL2-CTD at 12.5 uM measured up to 6 mins by pulse-chase assay
Summary of the method: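 In vitro pulse-chase monitoring NEDD8 transfer from UBE2M to the CUL2 C-terminal domain, stimulated by DCN1 together with RBX1. The CUL2 domain stands in for cullins 1-5. The assay is a variation of a previously published pulse-chase format, also run against each of the five DCN family members.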

Row | SMILES | solubility at 18 h [2] [µM] | IC50 (DCN1-like protein 1 [3]) [µM] | Papp at 10 µM [5] [×10⁻⁶ cm/s] | other results
1 | CCCN1CCC(N(Cc2ccccc2)C(=O)Nc2cccc(C(F)(F)F)c2)CC1 | 39 (≈ 16.4 µg/mL) | 0.82 | – | EC50 (DCN1-like protein 1 [1]): 0.4 µM; EC50 (BJ): > 23 µM; EC50 (HCC95): > 40 µM; Kd (DCN1-like protein 1 [4]): 0.86 µM; permeability [5]: 1800 ×10⁻⁶ cm/s
2 | CSc1cccc(NC(=O)NC2CCN(Cc3ccccc3)CC2)c1 | – | > 67 | – | –
3 | O=C(Nc1cccc(C(F)(F)F)c1)N(Cc1ccccc1)C1CCN(CC2CCCCC2)CC1 | 1.2 (≈ 0.568 µg/mL) | 0.62 | < 1 | –
4 | O=C(Nc1cccc(C(F)(F)F)c1)N(Cc1ccccc1)C1CCN(Cc2ccccc2)CC1 | 11 (≈ 5.14 µg/mL) | – | 300 | –
5 | Cc1ccccc1CN1CCC(NC(=O)Nc2cccc(C(F)(F)F)c2)CC1 | 44 (≈ 17.2 µg/mL) | 4 | – | permeability [5]: 1200 ×10⁻⁶ cm/s
6 | CCOc1cc(CN2CCC(N(Cc3ccccc3)C(=O)Nc3cccc(C(F)(F)F)c3)CC2)cc(Cl)c1O | 0.4 (≈ 0.225 µg/mL) | – | 110 | –
7 | CCCN1CCC(N(CC(C)C)C(=O)Nc2cccc(C(F)(F)F)c2)CC1 | 96 (≈ 37 µg/mL) | 5.8 | – | permeability [5]: 1900 ×10⁻⁶ cm/s
8 | CCCCCN1CCC(N(Cc2ccccc2)C(=O)Nc2cccc(C(F)(F)F)c2)CC1 | 58 (≈ 26 µg/mL) | 0.66 | – | permeability [5]: 1400 ×10⁻⁶ cm/s
9 | CCCN1CCC(N(Cc2ccc3c(c2)OCO3)C(=O)Nc2cccc(C(F)(F)F)c2)CC1 | 66 (≈ 30.6 µg/mL) | – | > 2200 | EC50 (BJ): > 23 µM; EC50 (HCC95): > 40 µM
10 | O=C(Nc1cccc(C(F)(F)F)c1)N(Cc1ccccc1)C1CCNCC1 | 71 (≈ 26.8 µg/mL) | 21 | > 2200 | –
11 | O=C(Nc1cccc(C(F)(F)F)c1)NC1CCN(C(=O)c2ccccc2)CC1 | 2.8 (≈ 1.1 µg/mL) | > 67 | 910 | –
12 | O=C(Nc1cccc(C(F)(F)F)c1)NC1CCN(Cc2ccccc2)CC1 | 32 (≈ 12.1 µg/mL) | – | 670 | EC50 (BJ): > 24 µM; EC50 (HCC95): > 32 µM
13 | O=C(Nc1cccc(C(F)(F)F)c1)N(Cc1ccccc1)C1CCN(CCC(F)(F)F)CC1 | 2.3 (≈ 1.09 µg/mL) | 23 | 440 | –
14 | O=C(Nc1cccc(C(F)(F)F)c1)N(Cc1ccccc1)C1CCN(Cc2ccc3c(c2)OCCO3)CC1 | 1 (≈ 0.526 µg/mL) | 0.36 | > 2200 | –
15 | O=C(Nc1cccc(C(F)(F)F)c1)N(Cc1ccccc1)C1CCN(Cc2c[nH]cn2)CC1 | 110 (≈ 50.3 µg/mL) | 5.9 | 50 | –
16 | CCCN1CCC(N(CCC(C)C)C(=O)Nc2cccc(C(F)(F)F)c2)CC1 | 61 (≈ 24.4 µg/mL) | 2.7 | – | permeability [5]: 1500 ×10⁻⁶ cm/s
17 | CC(C)(C)CCN1CCC(N(Cc2ccccc2)C(=O)Nc2cccc(C(F)(F)F)c2)CC1 | 5.8 (≈ 2.68 µg/mL) | 0.17 | > 2200 | –
18 | CCCC(=O)N1CCC(N(Cc2ccccc2)C(=O)Nc2cccc(C(F)(F)F)c2)CC1 | < 0.1 | – | > 2200 | –
19 | O=C(Nc1cccc(C(F)(F)F)c1)N(Cc1ccccc1)C1CCN(CC2CC2)CC1 | 75 (≈ 32.4 µg/mL) | 0.21 | > 2200 | –

Row | SMILES | solubility at 18 h [2] [µM] | IC50 (DCN1-like protein 1 [3]) [µM] | Papp at 10 µM [5] [×10⁻⁶ cm/s] | other results
20 | CCCCN(C(=O)Nc1cccc(C(F)(F)F)c1)C1CCN(CCC)CC1 | 70 (≈ 27 µg/mL) | 1.4 | > 2200 | –
21 | O=C(Nc1cccc(C(F)(F)F)c1)NC1CCN(Cc2ccccc2Cl)CC1 | 0.3 (≈ 0.124 µg/mL) | 28 | 830 | –
22 | O=C(Nc1ccc2c(c1)OCO2)NC1CCN(Cc2ccccc2)CC1 | – | > 67 | – | –
23 | CC(C)CCN1CCC(N(Cc2ccccc2)C(=O)Nc2cccc(C(F)(F)F)c2)CC1 | 60 (≈ 26.9 µg/mL) | 0.79 | > 2200 | –
24 | CCCN1CCC(N(CCC)C(=O)Nc2cccc(C(F)(F)F)c2)CC1 | 61 (≈ 22.7 µg/mL) | 10 | – | permeability [5]: 1600 ×10⁻⁶ cm/s
25 | COc1cccc(NC(=O)NC2CCN(Cc3ccccc3)CC2)c1 | – | > 67 | – | –
26 | O=C(Nc1cccc(C(F)(F)F)c1)NC1CCN(Cc2cccc(Cl)c2)CC1 | 0.7 (≈ 0.288 µg/mL) | – | – | permeability [5]: 1700 ×10⁻⁶ cm/s
27 | O=C(Nc1cccc(CN2CCOCC2)c1)NC1CCN(Cc2ccccc2)CC1 | 75 (≈ 30.6 µg/mL) | > 67 | 220 | –
28 | Cc1cccc(NC(=O)NC2CCN(Cc3ccccc3)CC2)c1 | – | 44 | – | –
29 | O=C(Nc1cccc(C(F)(F)F)c1)NC1CCN(Cc2cccc(F)c2)CC1 | 50 (≈ 19.8 µg/mL) | 16 | > 2200 | –
30 | O=C(Nc1cccc(C(F)(F)F)c1)N(Cc1ccccc1)C1CCN(Cc2ccc3c(c2)OCO3)CC1 | < 0.1 | 12 | > 2200 | –
31 | O=C(Nc1cccc(C(F)(F)F)c1)N(Cc1ccccc1)C1CCN(Cc2cccnc2)CC1 | 30 (≈ 14.1 µg/mL) | 20 | > 2200 | –
32 | O=C(Nc1cccc(C(F)(F)F)c1)NC1CCN(Cc2ccccc2F)CC1 | 44 (≈ 17.4 µg/mL) | 13 | – | permeability [5]: 1500 ×10⁻⁶ cm/s
33 | Cc1ccc(CN2CCC(NC(=O)Nc3cccc(C(F)(F)F)c3)CC2)cc1 | 14 (≈ 5.48 µg/mL) | – | > 2200 | –
34 | CCCN1CCC(N(Cc2cccnc2)C(=O)Nc2cccc(C(F)(F)F)c2)CC1 | < 0.1 | – | – | EC50 (BJ): > 23 µM; EC50 (HCC95): > 23 µM; permeability [5]: 1300 ×10⁻⁶ cm/s
35 | O=C(Nc1cccc(I)c1)NC1CCN(Cc2ccccc2)CC1 | – | > 67 | – | –
36 | CCCN1CCC(N(Cc2ccncc2)C(=O)Nc2cccc(C(F)(F)F)c2)CC1 | 85 (≈ 35.7 µg/mL) | – | 700 | –
37 | CC(C)(C)CN1CCC(N(Cc2ccccc2)C(=O)Nc2cccc(C(F)(F)F)c2)CC1 | – | 0.96 | – | –
38 | CCCN1CCC(N(CCOC)C(=O)Nc2cccc(C(F)(F)F)c2)CC1 | 64 (≈ 24.8 µg/mL) | 21 | – | permeability [5]: 1600 ×10⁻⁶ cm/s

Row | SMILES | solubility at 18 h [2] [µM] | IC50 (DCN1-like protein 1 [3]) [µM] | Papp at 10 µM [5] [×10⁻⁶ cm/s] | other results
39 | O=C(Nc1cccc(C(F)(F)F)c1)N(Cc1ccccc1)C1CCN(Cc2cc[nH]n2)CC1 | 54 (≈ 24.7 µg/mL) | 2.4 | > 2200 | –
40 | O=C(Nc1cccc(C(F)(F)F)c1)N(Cc1ccccc1)C1CCN(CC2CCCC2)CC1 | 48 (≈ 22.1 µg/mL) | 0.37 | 990 | –
41 | O=C(Nc1cccc(C(F)(F)F)c1)NC1CCN(Cc2ccc(Cl)cc2)CC1 | 0.8 (≈ 0.329 µg/mL) | 25 | – | permeability [5]: 1300 ×10⁻⁶ cm/s
42 | O=C(Nc1ccccc1)NC1CCN(Cc2ccccc2)CC1 | 68 (≈ 21 µg/mL) | > 67 | – | permeability [5]: 1400 ×10⁻⁶ cm/s
43 | CCCN1CCC(N(Cc2cc(F)cc(C(F)(F)F)c2)C(=O)Nc2cccc(C(F)(F)F)c2)CC1 | 37 (≈ 18.7 µg/mL) | 1 | > 2200 | EC50 (DCN1-like protein 1 [1]): 0.18 µM; EC50 (BJ): > 23 µM; inhibition (Homo sapiens): inactive; EC50 (HCC95): 21 µM
44 | O=C(Nc1cccc(C(F)(F)F)c1)N(Cc1ccccc1)C1CCN(Cc2ccc(F)cc2)CC1 | 0.9 (≈ 0.437 µg/mL) | 10 | > 2200 | –
45 | CCCCN1CCC(N(Cc2ccc3c(c2)OCO3)C(=O)Nc2cccc(C(F)(F)F)c2)CC1 | 71 (≈ 33.9 µg/mL) | 0.36 | > 2200 | EC50 (DCN1-like protein 1 [1]): 0.11 µM; EC50 (BJ): > 40 µM; EC50 (HCC95): 46 µM
46 | Cc1ccc(NC(=O)NC2CCN(Cc3ccccc3)CC2)cc1Cl | 2.4 (≈ 0.859 µg/mL) | > 67 | > 2200 | –
47 | CCCCS(=O)(=O)N1CCC(N(Cc2ccccc2)C(=O)Nc2cccc(C(F)(F)F)c2)CC1 | 1 (≈ 0.498 µg/mL) | – | < 1 | –
48 | CCCN1CCC(N(Cc2ccco2)C(=O)Nc2cccc(C(F)(F)F)c2)CC1 | 69 (≈ 28.3 µg/mL) | 0.75 | > 2200 | EC50 (DCN1-like protein 1 [1]): 0.57 µM; EC50 (BJ): > 23 µM; EC50 (HCC95): > 23 µM; Kd (DCN1-like protein 1 [4]): 0.7 µM
49 | O=C(Nc1cccc(C(F)(F)F)c1)N(Cc1ccccc1)C1CCN(Cc2nccs2)CC1 | 6.3 (≈ 2.99 µg/mL) | – | 310 | –
50 | O=C(Nc1cccc(C(F)(F)F)c1)NC1CCN(Cc2ccc(F)cc2)CC1 | 19 (≈ 7.51 µg/mL) | 14 | > 2200 | –
51 | Cn1nccc1-c1cccc(NC(=O)NC2CCN(Cc3ccccc3)CC2)c1 | 78 (≈ 30.4 µg/mL) | > 67 | > 2200 | –
52 | CCCS(=O)(=O)N1CCC(N(Cc2ccccc2)C(=O)Nc2cccc(C(F)(F)F)c2)CC1 | 0.5 (≈ 0.242 µg/mL) | 0.74 | < 1 | –
53 | CC(=O)O[C@H]1CN(Cc2ccccc2)CC[C@@H]1NC(=O)Nc1cccc(C(F)(F)F)c1 | – | 12 | – | –
54 | O=C(Nc1cccc(-n2cccc2)c1)NC1CCN(Cc2ccccc2)CC1 | 1 (≈ 0.374 µg/mL) | > 67 | 930 | –
55 | CCCN1CCC(N(CC2CCCCC2)C(=O)Nc2cccc(C(F)(F)F)c2)CC1 | 90 (≈ 38.3 µg/mL) | 2.4 | > 2200 | –
56 | Cc1cccc(CN2CCC(NC(=O)Nc3cccc(C(F)(F)F)c3)CC2)c1 | 35 (≈ 13.7 µg/mL) | 6.6 | > 2200 | –
57 | CC(C)(C)N1CCC(N(Cc2ccc3c(c2)OCO3)C(=O)Nc2cccc(C(F)(F)F)c2)CC1 | 75 (≈ 35.8 µg/mL) | 0.31 | > 2200 | EC50 (DCN1-like protein 1 [1]): 0.37 µM; EC50 (BJ): > 40 µM; inhibition (Homo sapiens): inactive; EC50 (HCC95): > 40 µM
